Measurements as given in ChEMBL document CHEMBL3526139, “Clinical pharmacokinetics, metabolism, and drug-drug interaction of carfilzomib” (Drug Metab Dispos, 2013).

Experiments:
CYP3A = CYP3A (Homo sapiens, UniProt P08684+P20815+P24462+Q9HB55); experiment: Inhibition of CYP3A in human liver microsomes assessed as substrate metabolite formation using midazolam as substrate preincubated with microsomes for 30 mins prior to substrate addition measured after 5 mins by LC-MS/MS analysis; assay type: ADME; conditions: probe midazolam
In short: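 HLM (16-donor pool) were preincubated 30 min with carfilzomib 0.01–10 µM before addition of midazolam or testosterone at about Km. Metabolite formation was measured by LC-MS/MS after 5 min, in duplicate, relative to 0.5% acetonitrile controls.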

Plasma = experiment: Drug metabolism in plasma of human multiple myeloma patient assessed as morpholino-hPhe metabolite formation at 15 mg/m'2, iv administered as single dose measured within first 30 mins after end of drug infusion by LC-MS/MS analysis; assay type: ADME, organism-based; conditions: in vivo, 0.5 h
In short: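 Patients with multiple myeloma received a single 15 mg/m2 carfilzomib dose. Plasma was sampled pre-dose, at end of infusion, at 5, 15, 30 min and at 1, 1.5, 2, 4, 6, 24 h. Samples were protein-precipitated and analyzed by LC-MS/MS (metabolites 0.500–500 ng/mL) with deuterated internal standards.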

[1] = Cmax in human patient with relapsed solid tumor at 20 mg/m'2, iv administered on days 1, 2, 8, 9 15 and 16 of 28-day cycle over 2 to 10 mins measured on day 1 of cycle 1 by LC-MS/MS analysis; assay type: ADME, organism-based; parameters: route intravenous; conditions: in vivo
In short: (§1)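 Patients with relapsed solid tumors (n=3) received carfilzomib IV at 20 mg/m2. Plasma was sampled on Days 1 and 16 of Cycle 1 before dosing, at end of administration, and at 5, 15, 30 min and 1, 2, 4 h after. Samples underwent solid phase extraction and LC-MS/MS with d10-carfilzomib internal standard over 0.100–200 ng/mL. Parameters were derived noncompartmentally (constant IV infusion model) from actual elapsed time from infusion start.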

[2] = Cmax in human patient with relapsed solid tumor at 20 mg/m'2, iv administered on days 1, 2, 8, 9, 15 and 16 of 28-day cycle over 2 to 10 mins measured on day 16 of cycle 1 by LC-MS/MS analysis; assay type: ADME, organism-based; parameters: route intravenous; conditions: in vivo; in short: as §1
Hepatocyte = experiment: Cytotoxicity against human hepatocytes assessed as cell viability by MTT assay; assay type: cell-based
In short: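 MTT viability assay in cultured human hepatocytes from 3 donors after 3 days of carfilzomib exposure (0.1, 0.5, 2.5 µM) with daily medium and compound renewal. Solvent control was 0.08% DMSO.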

IC50 at 5 min (CYP3A): 490 nM | Drug metabolism (Plasma): metabolite_detected | Cmax [1]: 2760 ng/mL | Cmax [2]: 3710 ng/mL
SMILES: CC(C)C[C@H](NC(=O)[C@H](CCc1ccccc1)NC(=O)CN1CCOCC1)C(=O)N[C@@H](Cc1ccccc1)C(=O)N[C@@H](CC(C)C)C(=O)[C@@]1(C)CO1 [CARFILZOMIB]
Activity (Hepatocyte): Non-toxic
